We go through 5 compounds from ChEMBL document CHEMBL2021843, “Small peptide inhibitors of acetyl-peptide hydrolase having an uncommon mechanism of inhibition and a stable bent conformation” (J Med Chem, 2012).

By inhibition is commonly meant the relative decrease from the control value, in per cent. The IC50 is the concentration at which inhibition is half-maximal. The Ki is the dissociation constant of the complex between target and ligand, obtained from inhibition or displacement. Low values mean a stronger hold on the target, high ones a looser hold on the target.

Each structure is given as a SMILES string. Calls of active or inactive are those of the source. No cut-off for these calls is given here.

The target in experiment [1] is T1, Acylamino-acid-releasing enzyme (Sus scrofa) (UniProt P19205).
T1 sequence (whole entry): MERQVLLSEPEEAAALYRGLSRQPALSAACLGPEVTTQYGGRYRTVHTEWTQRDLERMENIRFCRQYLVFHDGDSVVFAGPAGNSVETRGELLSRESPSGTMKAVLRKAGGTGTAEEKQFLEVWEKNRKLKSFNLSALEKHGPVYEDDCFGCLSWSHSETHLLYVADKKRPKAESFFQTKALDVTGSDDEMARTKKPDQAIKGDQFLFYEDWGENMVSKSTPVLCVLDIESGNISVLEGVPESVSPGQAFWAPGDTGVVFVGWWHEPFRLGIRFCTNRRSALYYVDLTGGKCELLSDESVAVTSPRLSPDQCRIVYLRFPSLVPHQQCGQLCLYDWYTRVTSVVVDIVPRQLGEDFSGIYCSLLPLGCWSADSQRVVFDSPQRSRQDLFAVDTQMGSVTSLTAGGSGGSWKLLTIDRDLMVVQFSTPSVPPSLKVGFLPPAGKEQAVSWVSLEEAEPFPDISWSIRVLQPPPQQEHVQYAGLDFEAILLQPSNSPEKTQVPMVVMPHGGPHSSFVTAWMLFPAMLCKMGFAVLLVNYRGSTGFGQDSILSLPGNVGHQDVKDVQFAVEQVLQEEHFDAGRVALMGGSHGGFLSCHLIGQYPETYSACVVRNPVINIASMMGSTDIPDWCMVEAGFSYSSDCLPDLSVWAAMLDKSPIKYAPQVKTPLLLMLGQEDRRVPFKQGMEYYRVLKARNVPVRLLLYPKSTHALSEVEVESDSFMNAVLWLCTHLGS
The experiment in a line: (§1) Inhibition of pig APEH using acetyl-Ala-pNA as substrate incubated for 2 mins prior to substrate addition by spectrophotometry.

Experiment [2] concerns HeLa. Briefly: Cytotoxicity against human HeLa cells assessed as LDH production after 24 hrs by spectrophotometry. Format: functional, cell-based. The method in brief:
(§2)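 LDH release into culture medium after 24 h exposure of HeLa or A375 cells to peptide (50, 100, 150 μM). Medium from untreated cultures served as control, and medium from cells exposed to 1% Triton X-100 served as the 100% release positive control. Data are means ± SD.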

The target of experiment [3] is T2, Acylamino-acid-releasing enzyme (Homo sapiens) (UniProt P13798).
T2 sequence (whole entry): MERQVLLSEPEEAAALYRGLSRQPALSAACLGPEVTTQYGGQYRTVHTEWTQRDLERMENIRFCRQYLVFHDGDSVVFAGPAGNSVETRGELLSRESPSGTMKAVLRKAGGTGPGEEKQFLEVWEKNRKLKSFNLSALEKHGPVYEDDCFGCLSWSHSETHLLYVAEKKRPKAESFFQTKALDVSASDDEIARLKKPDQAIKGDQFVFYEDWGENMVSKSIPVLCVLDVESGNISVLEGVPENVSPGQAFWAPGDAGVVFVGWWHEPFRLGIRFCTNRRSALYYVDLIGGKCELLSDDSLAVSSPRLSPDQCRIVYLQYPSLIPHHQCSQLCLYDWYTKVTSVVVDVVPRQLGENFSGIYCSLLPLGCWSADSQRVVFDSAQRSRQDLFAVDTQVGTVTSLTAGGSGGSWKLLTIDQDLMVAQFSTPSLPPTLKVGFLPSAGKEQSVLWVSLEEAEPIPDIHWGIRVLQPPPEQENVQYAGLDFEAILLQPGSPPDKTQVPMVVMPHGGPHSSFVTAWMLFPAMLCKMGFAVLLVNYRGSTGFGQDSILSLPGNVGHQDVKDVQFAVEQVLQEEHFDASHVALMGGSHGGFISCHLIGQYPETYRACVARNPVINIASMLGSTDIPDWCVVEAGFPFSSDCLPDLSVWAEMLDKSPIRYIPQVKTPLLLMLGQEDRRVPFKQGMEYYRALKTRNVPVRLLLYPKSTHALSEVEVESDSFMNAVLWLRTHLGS
Briefly: Inhibition of APEH in human A375 cells after 24 hrs. It is filed as cell-based. As to conditions: A-375. The gist of the method:
(§3)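 Melanoma A375 and cervical HeLa cells were exposed for 24 h to peptide at 50, 100 or 150 μM. Data are means ± SD.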

A short description of experiment [4]: Inhibition of chymotrypsin at 1 mM incubated for 30 mins prior to substrate addition by spectrophotometry. The gist of the method:
(§4)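 Panel of proteases tested up to a maximal 1000 μM inhibitor, each at its own pH: carboxypeptidase Y pH 7.0; chymotrypsin, elastase and trypsin pH 8.0; subtilisin and proteinase K pH 7.5. IC50 and maximal % inhibition were recorded.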

A short description of experiment [5]: Inhibition of trypsin incubated for 30 mins prior to substrate addition by spectrophotometry. The method in brief: as §4
The test system of experiment [6] is HeLa. The experiment in a line: Proapoptotic activity in human HeLa cells assessed as caspase 3-mediated hydrolysis of Ac-DEVD-AMC at 100 uM after 24 hrs by fluorimetry. It is filed as functional, cell-based. The gist of the method: (§5)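 Caspase 3 activity was measured fluorimetrically with a kit after 24 h exposure of HeLa or A375 cells to compound. It was expressed as fold increase over untreated culture. Data come from triplicate analyses in three experiments, given as means ± SD.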

Experiment [7] has as its target T1, Acylamino-acid-releasing enzyme (Sus scrofa). To be noted: 150 uM.
The nature of experiment [8]: Inhibition of proteinase K at 1 mM incubated for 30 mins prior to substrate addition by spectrophotometry. The method in brief: as §4
Experiment [9] is described as follows: Inhibition of chymotrypsin incubated for 30 mins prior to substrate addition by spectrophotometry. The method in brief: as §4
Experiment [10] is described as follows: Inhibition of subtilisin incubated for 30 mins prior to substrate addition by spectrophotometry. The method in brief: as §4
In experiment [11] the test system is A-375. Briefly: Proapoptotic activity in human A375 cells assessed as caspase 3-mediated hydrolysis of Ac-DEVD-AMC at 100 uM after 24 hrs by fluorimetry. It is filed as functional, cell-based. The gist of the method:
as §5

Experiment [12] concerns A-375. Briefly: Proapoptotic activity in human A375 cells assessed as caspase 3-mediated hydrolysis of Ac-DEVD-AMC at 150 uM after 24 hrs by fluorimetry. It is filed as functional, cell-based. The method in brief: as §5
Experiment [13] has as its target T2, Acylamino-acid-releasing enzyme (Homo sapiens). Briefly: Inhibition of APEH in human HeLa cells after 24 hrs. Format: cell-based. The method in brief: as §3
Experiment [14] has the same target. Briefly: Inhibition of APEH in human A375 cells at 150 uM after 24 hrs. It is filed as cell-based. To be noted: A-375. The method in brief: as §3
Experiment [15] concerns the target T1, Acylamino-acid-releasing enzyme (Sus scrofa). To be noted: 1 mM.
Experiment [16] deals with HeLa. The experiment in a line: Cytotoxicity against human HeLa cells assessed as LDH production at 50 to 150 uM after 24 hrs by spectrophotometry. It is filed as functional, cell-based. The method in brief:
as §2

A short description of experiment [17]: Inhibition of carboxypeptidase Y incubated for 30 mins prior to substrate addition by spectrophotometry. The gist of the method: as §4
The target of experiment [18] is T1, Acylamino-acid-releasing enzyme (Sus scrofa). To be noted: 50 uM.
A short description of experiment [19]: Inhibition of elastase at 1 mM incubated for 30 mins prior to substrate addition by spectrophotometry. The gist of the method: as §4
In experiment [20] the target is T1, Acylamino-acid-releasing enzyme (Sus scrofa). To be noted: 50 to 100 uM.
Experiment [21] deals with T3, Acylamino-acid-releasing enzyme (Sus scrofa, UniProt P19205).
T3 sequence (P19205 whole entry): T1 sequence (whole entry)
The experiment is described as §1.

Experiment [22] is described as follows: Inhibition of proteinase K incubated for 30 mins prior to substrate addition by spectrophotometry. The gist of the method:
as §4

A short description of experiment [23]: Inhibition of carboxypeptidase Y at 1 mM incubated for 30 mins prior to substrate addition by spectrophotometry. The gist of the method:
as §4

Experiment [24] deals with T2, Acylamino-acid-releasing enzyme (Homo sapiens). The experiment in a line: Inhibition of APEH in human HeLa cells at 150 uM after 24 hrs. It is filed as cell-based. The gist of the method: as §3
The subject of experiment [25] is A-375. The experiment in a line: Cytotoxicity against human A375 cells assessed as LDH production at 50 to 150 uM after 24 hrs by spectrophotometry. Format: functional, cell-based. The gist of the method:
as §2

Experiment [26] deals with HeLa. Briefly: Proapoptotic activity in human HeLa cells assessed as caspase 3-mediated hydrolysis of Ac-DEVD-AMC at 150 uM after 24 hrs by fluorimetry. Format: functional, cell-based. The gist of the method:
as §5

The nature of experiment [27]: Inhibition of subtilisin at 1 mM incubated for 30 mins prior to substrate addition by spectrophotometry. The method in brief: as §4
Experiment [28] can be described thus: Inhibition of trypsin at 1 mM incubated for 30 mins prior to substrate addition by spectrophotometry. The gist of the method:
as §4

Experiment [29] can be described thus: Inhibition of elastase incubated for 30 mins prior to substrate addition by spectrophotometry. The method in brief:
as §4

Experiment [30] has as its system HeLa. Briefly: Proapoptotic activity in human HeLa cells assessed as caspase 3-mediated hydrolysis of Ac-DEVD-AMC at 50 uM after 24 hrs by fluorimetry relative to untreated control. Format: functional. The gist of the method:
as §5

Experiment [31] relates to HeLa. Briefly: Proapoptotic activity in human HeLa cells assessed as caspase 3-mediated hydrolysis of Ac-DEVD-AMC at 30 uM after 24 hrs by fluorimetry relative to untreated control. It is filed as functional. The gist of the method: as §5
Experiment [32] has as its system HeLa. The experiment in a line: Cytotoxicity against human HeLa cells assessed as LDH production at 100 uM after 24 hrs by spectrophotometry. Format: functional. The method in brief: as §2

For `CSCC[C@@H](NC(=O)[C@@H](CC(C)C)NC(C)=O)C(=O)N1CCC[C@@H]1C(=O)N[C@H](Cc1cnc[nH]1)C(N)=O`, the inhibition entry in [1] was “inactive”.
As to `CSCC[C@@H](NC(=O)[C@@H](CC(C)C)NC(=O)C(F)(F)F)C(=O)N1CCC[C@@H]1C(=O)N[C@H](CC(=O)O)C(N)=O`, the outcome in [2] was inactive.
Take `CSCC[C@@H](NC(=O)[C@@H](CC(C)C)NC(=O)C(F)(F)F)C(=O)N1CCC[C@@H]1C(=O)N[C@H](Cc1cnc[nH]1)C(N)=O`: the inhibition result in experiment [3] is “Dose-dependent effect”; in [13], “Dose-dependent effect”; in [18] it was > 25%. Besides, the Imax in [4] was < 1%; in experiment [7] it was 72%; in [8], < 1%; in experiment [14] it was 50%; in [15], 72%; in experiment [19], < 1%. Besides, the Imax in [23] is 30%; in experiment [24] it was 80%; in [27], < 1%; in experiment [28] it was < 1%. Also, the IC50 in [5] is > 1000 µM; in [9], > 1000 µM; in [10], > 1000 µM; in experiment [17], 210 µM; in [21], 98 µM; in experiment [22] it was > 1000 µM. The IC50 in [29] is > 1000 µM. The outcome in experiment [6], in [11], in [12] and in experiment [26] was Active. Also, the result in experiment [2], in [16] and in [25] was inactive. Also, the inhibition result in experiment [20] was “Active”. Besides, the Ki in experiment [21] is 24 µM.
For `CC[C@@H](C)[C@@H](O)[C@H](C)C(=O)[C@H](C)/C=C(\C)C[C@H](C)[C@@H]1OC(=O)[C@H]1CC` [EBELACTONE B], the “fold change (FC)” value in experiment [30] and in experiment [31] was 5 each time. Further, the values for the Activity entry in experiment [2] and in experiment [32] were “Dose-dependent effect” and 28%, respectively.
Take `CSCC[C@@H](NC(=O)[C@H](N)CC(C)C)C(=O)N1CCC[C@@H]1C(=O)N[C@H](Cc1cnc[nH]1)C(N)=O`: in [1], the inhibition entry was “inactive”.
